Laboratory results taken from the EternaBench riboswitch data.

System: MS2 coat protein
Experiment: apparent Kd, MS2 coat protein; higher = weaker binding; RNA-MaP array; tryptophan 2.4 mM where present
Procedure, shortened: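 In 100 mM Tris-HCl pH 7.5, 80 mM KCl, 4 mM MgCl2, BSA, DTT, yeast tRNA and Tween-20, SNAP-549-labelled MS2 coat protein was titrated from 0.7 or 1.5 nM, doubling to 3 µM, over designs transcribed by stalled E. coli RNA polymerase on Illumina sequencing-chip clusters. This was done first without ligand, then with ligand held constant. After green signal was normalised to red-channel RNA signal and control-cluster median Fmax, the apparent Kd was taken as the median of filtered per-cluster binding-curve fits.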

[1] = designed as: OFF switch for tryptophan, no ligand
[2] = ligand present: tryptophan, designed as: OFF switch for tryptophan
[3] = designed as: ON switch for tryptophan, no ligand
[4] = ligand present: tryptophan, designed as: ON switch for tryptophan

Row | Sequence | apparent Kd [1] | apparent Kd [2] | apparent Kd [3] | apparent Kd [4]
1 | AAUGUAUUCCACAUGAGGAUCACCCAUGUGCGAGGACCGGUACGGCCGCCACUCGGUGUUGGGAUCAGUUCUGAAUACAUUAAUG | 15.9 nM | 47.5 nM |  | 
2 | CACAAUUUGUCGGCCGCCACUAAGGUAACUUUUCUCACAUGAGGAUCACCCAUGUGCCCGAAACUUAGGACCGGGAUAAUGGGUG |  |  | 82.4 nM | 45.3 nM
3 | GCGGAAUAAUCGGCCGCCACUAUGAUAUAGGAAACUAUAACAUGAGGAUCACCCAUGUAUCCUCAUAGGACCGGGAUUAAAACGC |  |  | 105 nM | 24.8 nM
4 | UUAUAAGUACCGGUCCUCAGAUCCUCAUGACGAGGACCGGUACGGCCGCCACUCGAAACAUGAGGAUCACCCAUGUAAUAACAUC | 19.6 nM | 20.7 nM |  | 
5 | GCAUCCUAGUCGGCCGCCACUGCAAUUGUAGUACUGCUACAUGAACAUGAGGAUCACCCAUGUAGCAGGACCGGGACUAGGAUGC |  |  | 55 nM | 16.1 nM
6 | CCUAUGCAGUCGGCCGCCACUGAACAUGAGGAUCACCCAUGUAAUUAAAAUUAUGAUCCUGAAAUCAGGACCGGGACUGUAUAGG | 218 nM | 85.4 nM |  | 
7 | AAAUAAACCUCGGCCGCCACUCGCCAUGAGGAUCACCCAUGUAACAUGAGGAUCACCCAUGUACAGAGGACCGGGAGGUCCUAGU |  |  | 73 nM | 100 nM
8 | GGGUACAUCGCGGCCGCCACUUAUGUAAAUACAUGAGGAUCACCCAUGUCGAUGGAGACAUCGGAGAGGACCGGGUGAUGUACCG |  |  | 36.1 nM | 35.9 nM
9 | UGUCAGCGAAAGUUGACAUGUCUUACCGGUCGAGGACCGGUACGGCCGCCACUCGAUCUCUCGCACAUGAGGAUCACCCAUGUUG |  |  | 21.4 nM | 15.1 nM
10 | CCUAUGCAGUCGGCCGCCACUGAGUCCUCAAUAAUAAAUUAAUAUACAUGAGGAUCACCCAUGUACAGGACCGGGACUGUAUAGG | 205 nM | 167 nM |  | 
11 | GGAAUAAUGGCGGCCGCCACUAACUCAUAUACAUCAUGUACAUGAGGAUCACCCAUGUAGGUGUAUAGGACCGGGCCAUAAUUCC | 22.4 nM | 38.1 nM |  | 
12 | CGCAACAUGAGGAUCACCCAUGUAAUGACGCGAGGACCGGUACGGCCGCCACUCGCCUGGCAGUGAGCGCAUGCGGCCUGGGUAU | 11.1 nM | 12.2 nM |  | 
13 | UGUCGUAGACAUGAGGAUCACCCAUGUCCACGAGGACCGGUACGGCCGCCACUCGGGAUAUAAACCGUUACGGGUGGGUGGUGUU | 18.8 nM | 37.3 nM |  | 
14 | UAAUCCGGUCCUCGAUAACAUGGGUGAAUACGAGGACCGGUACGGCCGCCACUCGAUAACAUGAGGAUCACCCAUGUAAUAAUAA | 85.7 nM | 84.1 nM |  | 
15 | ACAUGAGGAUCACCCAUGUACAUCACCCGACGAGGACCGGUACGGCCGCCACUCGGGUAUAUAUAUACAUCGGGUGGUUUUGCAU |  |  | 17.6 nM | 17.3 nM
16 | AGCAACUAGUCGGCCGCCACUCAUAUUACAUGAGGAUCACCCAUGUAUACAUGGUUGUUAUAUUUGAGGACCGGGACAGUUGCAU |  |  | 70.4 nM | 38.1 nM
17 | CUAAUUAUAUCGGCCGCCACUUACUCAUGAGGUAACAACAUGAGGAUCACCCAUGUUUGAGGAUCAAGGACCGGGAUAUAAUUAG |  |  | 28.9 nM | 17 nM
18 | AACAACUAGUCGGCCGCCACUCAUAAUACAUGAGGAUCACCCAUGUAUACUUGGUUUUUAUAUUUGAGGACCGGGACAGUUGCAU | 11.6 nM | 10.5 nM |  | 
19 | AUGCAGAACACGGCCGCCACUCAUUGUAGACAUGAGGAUCACCCAUGUAAUAGGGAUAUUUUAUUGAGGACCGGGUGUAAUGCAA |  |  | 51.1 nM | 28.9 nM
20 | GACGCAUGAGUUGGAACAGCUCAUGGGUCGCGAGGACCGGUACGGCCGCCACUCGGCUGUACAUGAGGAUCACCCAUGUCAGGGU |  |  | 279 nM | 550 nM
21 | UAUAUAUACUCGGCCGCCACUGAGAGAGUCAUGUAAACAUGAGGAUCACCCAUGUAAUAUAUAUACAGGACCGGGAGUAUAUUAA | 15.7 nM | 13.8 nM |  | 
22 | UUUGGCGGCGAUCUGGGUUUACCAGAUCGGCGAGGACCGGUACGGCCGCCACUCGUGUUUCUUUGACAUGAGGAUCACCCAUGUA |  |  | 62.5 nM | 39.1 nM

Row | Sequence | apparent Kd [1] | apparent Kd [2] | apparent Kd [3] | apparent Kd [4]
23 | GUUAUAUACUCGGCCGCCACUGAGAGAGUCAUGUAAACAUGAGGAUCACCCAUGUAAUAUAUAUACAGGACCGGGAGUAUAGUAA | 14.5 nM | 13 nM |  | 
24 | GGAGCUACGUCGGCCGCCACUAGCGGUUAUUACGUGUACAUGAGGAUCACCCAUGUAAUAUGGCUUAGGACCGGGACGUAGCUCC | 22.5 nM | 27.1 nM |  | 
25 | UGGUACUAGGCGGCCGCCACUGGGUGAUACAUGAGGAUCACCCAUGUUUAAUGCCGAGAGGCAACUAGGACCGGGCCUAGUACAU |  |  | 150 nM | 689 nM
26 | ACACAAUACAUGAGGAUCACCCAUGUAAAACGAGGACCGGUACGGCCGCCACUCGAAUACUGUAAUCCUCGGAAUAUUAAGUGAA | 41 nM | 35.3 nM |  | 
27 | UAUACAUGGUAUAAAUAUAUAUAUAAGAAACGAGGACCGGUACGGCCGCCACUCGUGCCGGAAACAUGAGGAUCACCCAUGUAUU | 37.6 nM | 22.8 nM |  | 
28 | UAAUGCAUGACGGCCGCCACUAGAACAUGAGGAUCACCCAUGUACGGCGGCCGUCAUGGGUGGACUAGGACCGGGUCAUGCAUAU | 9.23 nM | 10.5 nM |  | 
29 | UGACAGAUAACCGCUGGUGCUCUCGAGUUGCGAGGACCGGUACGGCCGCCACUCGACAACAUGAGGAUCACCCAUGUUGCGGGUC | 102 nM | 49.8 nM |  | 
30 | UUACCGUAAGGUAUACCGGUCCACAAUAAUCGAGGACCGGUACGGCCGCCACUCGAUGUGUGAUCACAUGAGGAUCACCCAUGUA |  |  | 265 nM | 379 nM
31 | CUUCGCAUAGGAAAACUAUGUGAAGAAAAUCGAGGACCGGUACGGCCGCCACUCGUCCUCAACAUGAGGAUCACCCAUGUAAUAA | 18.3 nM | 40.1 nM |  | 
32 | AAUGUAUGGCACAUGAGGAUCACCCAUGUGCGAGGACCGGUACGGCCGCCACUCGGUCCUGGGAUCUUAUUACUAUACAUUAAUG | 11.6 nM | 24 nM |  | 
33 | AAUUCCGGGUCGGCCGCCACUGAUAUGGCGAGUCCUCGAACUUACAUGAGGAUCACCCAUGUAAACAGGACCGGGACCGCAUGGG | 18.5 nM | 49.1 nM |  | 
34 | UAACAUGAGGAUCACCCAUGUAAACUAAGUCGAGGACCGGUACGGCCGCCACUCGAAAUUGAAGAAUUGGCGGAAAAUGUAUGUU | 13.9 nM | 18.9 nM |  | 
35 | CGCCACUCGAGUGAUCCUCACGAGUGGCUACGAGGACCGGUACGGCCGCCACUCGAAUUAACAUGAGGAUCACCCAUGUACUCCA |  |  | 93.6 nM | 19.1 nM
36 | CAGGCUAGGACGGCCGCCACUGUGGCUACGGUACAUGAGGAUCACCCAUGUUUGUGGUUGAUCUACAGGACCGGGUCCUGACACG |  |  | 132 nM | 483 nM
37 | ACGUAGAAGUCGGCCGCCACUGAUUUCAUGUUCAACAUGAGGAUCACCCAUGUACCUUAUGUUAACAGGACCGGGACGUAUACGA |  |  | 298 nM | 55 nM
38 | GGUUACUCUACGGCCGCCACUGAUUAAUUAUAAACCUGUACAUAAACAUGAGGAUCACCCAUGUACAGGACCGGGUAGUGUAACC |  |  | 37.8 nM | 26.8 nM
39 | AAACAUGAGGAUCACCCAUGUUGAGGAUCACGAGGACCGGUACGGCCGCCACUCGACAUGAGGAUCACCCAUGUGAGGAUCACCC |  |  | 175 nM | 174 nM
40 | AGCAACAAGUCGGCCGCCACUCUUUUUACAUGAGGAUCACCCAUGUUUAUAUCAUGGUCUUAAUAGAGGACCGGGACAGUUGCAU | 37.2 nM | 54.6 nM |  | 
41 | CUAUAAGUACCGGUCCUCAGAUCCUCAUGACGAGGACCGGUACGGCCGCCACUCGAAACAUGAGGAUCACCCAUGUAAUAACAUU | 19.8 nM | 20.2 nM |  | 
42 | AAUUAUCAGUCGGCCGCCACUGACACAUGAGGAUCACCCAUGUAACUUGGGAUAAAUUUAAUAAACAGGACCGGGACAAAGGCUA | 58.8 nM | 49.7 nM |  | 
43 | UAACAUGAGGAUCACCCAUGUUUGAAGAAACGAGGACCGGUACGGCCGCCACUCGACGAGUGGAUGAAUAGUGGGCUUGUGUGCU |  |  | 13.7 nM | 15 nM
